High-throughput results (PubChem BioAssay)
OX1R antag-1: human HCRTR1 antagonism; CHO/OX1R cells, Fluo-8 calcium fluorescence, orexin A; 0.43% of 330,000 active; inhibition, % at 5 µM;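 active = inhibition above its plate's threshold, mean inhibition of all tested compounds on the plate plus 3 SD, cut at about 37% in these data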
GalR3 antagonist: human GalR3 antagonism; HEK293 GalR3-CNG cAMP membrane potential fluorescence; galR3 body fused to GalR1 C-terminus; inhibition, % at 3 µM; 0.44% of 360,000 active; AID 651719;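 active = inhibition above the screen-wide average plus 3 SD, cut at about 13% in these data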;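 also: forskolin and galanin both at EC90 stimulate the cells; cAMP rise reported by CNG channel membrane potential dye signal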
Target sequence (O60755 1-299 limits assumed): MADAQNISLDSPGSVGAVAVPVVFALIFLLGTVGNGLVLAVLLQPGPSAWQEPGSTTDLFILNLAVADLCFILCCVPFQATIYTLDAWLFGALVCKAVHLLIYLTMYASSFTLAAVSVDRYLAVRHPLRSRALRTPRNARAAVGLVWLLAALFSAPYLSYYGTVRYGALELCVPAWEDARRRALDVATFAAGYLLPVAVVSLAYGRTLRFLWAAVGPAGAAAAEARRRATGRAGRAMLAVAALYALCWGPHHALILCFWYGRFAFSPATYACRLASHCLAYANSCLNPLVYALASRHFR
TAAR1 antag: antagonists of human TAAR1; Q96RJ0; CHO RD-HGA16 TAAR1, Fluo-8 calcium fluorescence, antagonist; inhibition, % at 3 µM; 1.5% of 360,000 active;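 active = inhibition above a per-plate cutoff, the mean inhibition of test compounds on that plate plus 3 SD, cut at about 49% in these data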
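Test system: CHO RD-HGA16 cells bearing hTAAR1 | Reagent: β-PEA, EC80 | Compound dosing: 3 µM, single point | Schedule: Dye loading 75 min at 37 °C, then 30 min room temperature | Signal: Calcium fluorescence with Fluo-8 | Evaluation: Percent inhibition of PEA-evoked calcium signal, max/basal emission ratio | Control set: DMSO-only wells and EC80 β-PEA-stimulated wells | Repeats: Singlicate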
OX1R antag-2: blocks the human orexin 1 receptor. 1.8% of 330,000 active. OX1R-expressing cells, FRET antagonist read-out. O43613. inhibition, % at 6.6 µM. AID 485270; in the data active = inhibition mostly above about 38%, no sharp cut-off; inactive = mostly below about 40%
TAAR1 ag: human TAAR1 agonism | activation, % at 3 µM | Q96RJ0 | 0.99% of 360,000 active | CHO RD-HGA16 TAAR1, Fluo-8 calcium fluorescence; vehicle wells 0%, saturating PEA agonist 100% | AID 624467;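 active = activation above the mean activation of all test compounds in the run plus 3 SD, cut at about 38% in these data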
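Test system: RD-HGA16 (CHO) cells co-expressing Gα16 and hTAAR1 | Doses: Single dose, 3 µM | Schedule: 17-24 h seeding, 75 min 37 °C dye, 30 min RT | Evaluation: % activation from peak over basal fluorescence ratio, DMSO-to-PEA scaled | Technique: Kinetic Fluo-8 calcium fluorescence | Benchmarks: Low control DMSO, high control PEA (EC100)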
CHO parental Ca: counter-screen: ATP calcium response change in parental CHO cells | 0.63% of 330,000 active | parental CHO-K1, ATP-induced calcium, Fluo-8 fluorescence | inhibition, % at 5.6 µM | AID 463079;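 active = inhibition above that plate's mean sample inhibition plus 3 SD, cut at about 26% in these data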
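Material – parental CHO cells · Reagent – ATP stimulus · Compound – single nominal dose of 5.6 µM per compound · Detection – Fluo-8 fluorescence · Read-out basis – percent inhibition of calcium signal · Controls – ATP-challenged DMSO wells low, unchallenged DMSO wells high · Repeats – no replicates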
TAAR1 ag conf: human TAAR1 agonism, confirmed; shares compounds with TAAR1 ag; CHO RD-HGA16 TAAR1, Fluo-8 calcium fluorescence; scaled: DMSO 0%, maximal phenethylamine 100%; activation, % at 3 µM; 82% of 2,400 active; AID 651783;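 active = activation above a cutoff set at the run's mean compound activation plus 3 SD, cut at about 39% in these data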
Ga16 nonsel ag: nonselective agonism, TAAR1 counter-screen; CHO-Ga16 parental, Fluo-8 calcium fluorescence; normalized to maximal ATP response, DMSO zero; activation, % at 3 µM; 50% of 2,400 active; shares compounds with TAAR1 ag; AID 651787;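 active = activation above the run cutoff, the mean activation over all tested wells plus 3 SD, cut at about 12% in these data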
TAAR1 desensitize: TAAR1 response desensitization, agonist counter-screen; shares compounds with TAAR1 ag; CHO RD-HGA16 hTAAR1, Fluo-8 calcium, beta-PEA response inhibition; inhibition, % at 3 µM; 46% of 2,400 active; AID 651951;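 active = inhibition above the run cutoff, the mean inhibition of all test compounds plus 3 SD, cut at about 49% in these data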;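 also: beta-PEA stimulus applied at its EC80; loss of beta-PEA calcium signal after compound pretreatment read as receptor desensitization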
Ga16 nonsel ant: nonselective Ga16 antagonist in TAAR1 agonist counter-screen; shares compounds with TAAR1 ag; CHO-Ga16 ATP-induced calcium, Fluo-8 fluorescence; inhibition, % at 3 µM; 39% of 2,400 active; AID 651952;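 active = inhibition above the plate's mean compound inhibition plus 3 SD, computed per plate, cut at about 22% in these data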
A number is an active result; n = inactive; x = no result shown. Compounds with a hit are over-represented: about 4.3% of the library has one in this group of screens.

SMILES | OX1R antag-1 | GalR3 antagonist | TAAR1 antag | OX1R antag-2 | TAAR1 ag | CHO parental Ca | TAAR1 ag conf | Ga16 nonsel ag | TAAR1 desensitize | Ga16 nonsel ant
COC(=O)[C@]12C[C@H](CC(=O)NCCc3ccccc3OC)C(=O)N(Cc3ccccc3)C1=C[C@H](C(C)(C)C)O[C@@H]2C | x | n | 53.8 | x | 65.1 | x | 79.8 | n | 52.8 | n
O=C(COc1ccc(Cl)cc1Cl)NNC(=S)NC(=O)c1ccco1 | n | n | n | n | n | n | x | x | x | x
COC(=O)NNC(=O)C12CC3CC(CC(C3)C1)C2 | n | n | n | n | n | n | x | x | x | x
OC(c1ccccc1)(c1nc(-c2ccc(F)c(Cl)c2)cs1)C(F)(F)F (configuration not stated) | x | n | n | x | n | x | x | x | x | x
Cc1ccc(-c2cc(C(=O)O)c3sc(N4CCCCC4)nc3n2)cc1 | n | n | n | n | n | n | x | x | x | x
CN(C)c1ccc2c3c(cccc13)C(=O)N(c1ccccc1)C2=O | n | x | x | n | x | n | x | x | x | x
CCN1C(=O)/C(=C\C=C\c2ccccc2[N+](=O)[O-])SC1=S | x | n | n | x | n | x | x | x | x | x
CSc1ccc(S(=O)(=O)NCC(=O)OCC(=O)NCc2ccco2)cc1[N+](=O)[O-] | n | n | n | n | n | n | x | x | x | x
COC(=O)C1=C(C)N(Cc2cccc(C(F)(F)F)c2)C(=NCc2ccc3c(c2)OCO3)NC1c1ccccc1 (configuration not stated) | x | n | n | x | 43 | x | 47 | 14 | n | 27
Cn1cnc(S(=O)(=O)Nc2cc(-c3ccc(Cl)cc3)nn2C)c1 | n | n | n | n | n | n | x | x | x | x
S=c1[nH]nc(-c2ccncc2)n1/N=C/c1cn(-c2ccccc2)nc1-c1ccccc1 | n | n | n | 52 | 82 | n | 76 | 17 | 61 | n
COCc1cc(N2CCNC[C@@H]2C)ccc1N1C[C@@H](C)O[C@@H](C)C1 | x | n | n | x | n | x | x | x | x | x
Nc1ncc([N+](=O)[O-])c(Oc2ccccc2F)n1 | n | n | n | n | n | n | x | x | x | x
COc1cccc(C(=O)CC(=O)C(=O)Nc2cccc([N+](=O)[O-])c2C)c1 | n | n | n | n | 60 | n | 120 | 75 | 77 | 41
CC(C(=O)Nc1ccc2c(c1)OCCO2)c1ccc([N+](=O)[O-])cc1 (configuration not stated) | n | n | 76 | n | 128 | 31 | 123 | 85 | 78 | 40
O=C1c2cccc(-c3ccc(C(F)(F)F)cc3)c2C2CC=CCN12 (configuration not stated) | x | n | n | x | n | x | x | x | x | x
CC(CCc1ccc(O)cc1)N(C)CCc1ccccc1 (configuration not stated) | n | n | n | n | 49 | n | 61 | n | n | n
COc1ccc2oc(=O)cc(CN3CCN(Cc4ccc(OC)c(OC)c4OC)CC3)c2c1 | x | n | n | x | n | x | x | x | x | x
COc1cc(OC)cc(C(=O)NC(=S)NNC(=O)Cc2cccs2)c1 | n | n | n | n | 80 | n | 56 | 37 | n | n
COc1ccc(C(O)c2nc(-c3ccc(Cl)cc3)cs2)cc1 (configuration not stated) | x | n | n | x | n | x | x | x | x | x
O=C(NNC(=S)NC(=O)c1ccccc1)c1cccc([N+](=O)[O-])c1 | n | n | n | n | 96 | n | 84 | 65 | n | n
